{"data": "Experimental data gathered from unrelated publications", "PTGS1": "Prostaglandin G/H synthase 1 (PTGS1, Ovis aries, UniProt P05979)", "Organic anion transporter 3": "Organic anion transporter 3 (Mus musculus, UniProt O88909)", "note": "Protocols differ between the studies behind these lines."}
{"Structure (SMILES)": "COc1ccc(-c2csc(=NN=Cc3c(C)ccc(C(C)C)c3O)n2-c2ccccc2Cl)cc1", "target": "PTGS1", "effect on": "enzyme activity", "action": "inhibitor", "method": "absorbance", "measurement": "IC50", "value": "9.87 µM"}
{"Structure (SMILES)": "CC(=O)N[C@H]1C(O)O[C@H](CO)[C@@H](O[C@@H]2O[C@H](CO)[C@H](O)[C@H](O)[C@H]2O)[C@@H]1O (stereo partly shown)", "target": "Galectin-7 (LGALS7, Homo sapiens, UniProt P47929)", "effect on": "binding", "method": "ITC", "measurement": "Kd", "value": "225 µM"}
{"Structure (SMILES)": "Cn1c(=O)c2c(ncn2C)n(C)c1=O", "target": "Organic anion transporter 3", "effect on": "transporter uptake", "action": "inhibitor", "method": "radiometric", "setting": "oocytes", "measurement": "IC50", "value": "7.5 µM"}
{"Structure (SMILES)": "O=c1cc(-c2ccc(O)cc2)oc2c([C@@H]3OC[C@H](O)[C@H](O)[C@H]3O)c(O)c([C@@H]3O[C@H](CO)[C@@H](O)[C@H](O)[C@H]3O)c(O)c12", "target": "Calcium/calmodulin-dependent protein kinase type II subunit delta (CAMK2D, Homo sapiens, UniProt Q13557)", "effect on": "binding", "method": "SPR", "measurement": "Kd", "value": "140 µM"}
{"Structure (SMILES)": "CCCC(=O)NCCCN1CCc2c([nH]c3ccc(Cl)cc23)C1", "target": "Sodium-dependent serotonin transporter (SLC6A4, Homo sapiens, UniProt P31645)", "effect on": "transporter uptake", "action": "inhibitor", "measurement": "IC50", "value": "96.2 µM"}
{"Structure (SMILES)": "CC1(CN)CCN(c2cnc3c(Sc4ccncc4Cl)n[nH]c3n2)CC1", "target": "Tyrosine-protein phosphatase non-receptor type 11 (PTPN11, Homo sapiens, UniProt Q06124)", "effect on": "enzyme activity", "action": "inhibitor", "measurement": "IC50", "value": "> 100 µM"}
{"Structure (SMILES)": "COc1cc(C(=O)OCCCN2CCCN(CCCOC(=O)c3cc(OC)c(OC)c(OC)c3)CC2)cc(OC)c1OC", "target": "Equilibrative nucleoside transporter 2 (Homo sapiens, UniProt Q14542)", "effect on": "transporter uptake", "action": "inhibitor", "method": "radiometric", "setting": "oocytes", "measurement": "IC50", "value": "256 µM"}
{"Structure (SMILES)": "COc1ccc(-n2c(-c3ccccc3)csc2=NN=Cc2c(C)ccc(C(C)C)c2O)cc1", "target": "PTGS1", "effect on": "enzyme activity", "action": "inhibitor", "method": "absorbance", "measurement": "IC50", "value": "14.3 µM"}
{"Structure (SMILES)": "N=c1c[n+](N2CCOCC2)[n-]o1", "target": "NAD-dependent protein deacetylase sirtuin-3, mitochondrial (SIRT3, Homo sapiens, UniProt Q9NTG7)", "effect on": "enzyme activity", "action": "inhibitor", "measurement": "IC50", "value": "35 µM"}
{"Structure (SMILES)": "Nc1ncnc2c1ncn2[C@@H]1O[C@H](CO)[C@@H](O)[C@H]1O", "target": "Organic anion transporter 3", "effect on": "transporter uptake", "action": "inhibitor", "method": "radiometric", "setting": "oocytes", "measurement": "IC50", "value": "930 µM"}
